The results in this text go back to ChEMBL document CHEMBL1781999, “Lead optimization of aryl and aralkyl amine-based triazolopyrimidine inhibitors of Plasmodium falciparum dihydroorotate dehydrogenase with antimalarial activity in mice” (J Med Chem, 2011).

SMILES strings stand for the structures. pEC50, pIC50: −log10 of the molar value. Converted amounts (≈) assume the structure as drawn. The source made the active and inactive calls. No cut-off for these calls is given here. Bounds are passed on as bounds.

Data set [1] in a line: Inhibition of His6-tagged recombinant Plasmodium berghei dihydroorotate dehydrogenase expressed in Escherichia coli using L-dihydroorotate as substrate after 10 to 15 mins by DCIP dye-based assay. Particulars: in the assay text read “5 to 10 mins” for “10 to 15 mins”. The method, boiled down:
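Truncated soluble enzyme lacking the N-terminal membrane domain. Final concentrations: 0.2 mM L-dihydroorotate, 0.02 mM CoQD, 0.12 mM DCIP. Reaction started with 10 nM enzyme and read at 600 nm for 5–10 min at 20 °C. Inhibitor 0.01–100 μM in 3-fold steps, in triplicate. IC50 from a three-parameter fit of vi/vo from initial rates.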

The test system of data set [2] is Mus musculus. Put plainly: Toxicity in Plasmodium berghei ANKA NK65 infected Swiss Webster mouse assessed as adverse effect at 3 to 100 mg/kg, po qd for 4 days. It counts as organism-based. Also on record: dose 3-100 mg/kg, route oral. The following applies: in vivo, 96 h. The method, boiled down:
(§1)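 Female Swiss Webster mice, 8-10 weeks old (20-22 g), infected intraperitoneally with 2 × 10^7 P. berghei NK65 ANKA-infected erythrocytes. Oral doses in CMC vehicle (200 μL), first given 3 h post-infection, then at 24, 48 and 72 h. Parasitemia followed daily from 24 h by light microscopy at 1000× oil immersion, counting ≥10 fields of >100 erythrocytes. Mice losing ≥20% body weight were euthanized.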

Data set [3] has as its system Plasmodium falciparum. Put plainly: Antimalarial activity against Plasmodium falciparum 3D7 infected in human A positive erythrocytes by [3H]hypoxanthine uptake assay in presence of serum in medium. In kind it is functional, organism-based. The method, boiled down:
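Growth read by [3H]-hypoxanthine uptake. Each concentration run in quadruplicate and fitted to a four-parameter variable-slope log[I]-response model for 50% growth inhibition.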

Data set [4] addresses T1, Dihydroorotate dehydrogenase (Plasmodium falciparum, UniProt Q54A96).
T1 sequence (Q54A96 whole entry): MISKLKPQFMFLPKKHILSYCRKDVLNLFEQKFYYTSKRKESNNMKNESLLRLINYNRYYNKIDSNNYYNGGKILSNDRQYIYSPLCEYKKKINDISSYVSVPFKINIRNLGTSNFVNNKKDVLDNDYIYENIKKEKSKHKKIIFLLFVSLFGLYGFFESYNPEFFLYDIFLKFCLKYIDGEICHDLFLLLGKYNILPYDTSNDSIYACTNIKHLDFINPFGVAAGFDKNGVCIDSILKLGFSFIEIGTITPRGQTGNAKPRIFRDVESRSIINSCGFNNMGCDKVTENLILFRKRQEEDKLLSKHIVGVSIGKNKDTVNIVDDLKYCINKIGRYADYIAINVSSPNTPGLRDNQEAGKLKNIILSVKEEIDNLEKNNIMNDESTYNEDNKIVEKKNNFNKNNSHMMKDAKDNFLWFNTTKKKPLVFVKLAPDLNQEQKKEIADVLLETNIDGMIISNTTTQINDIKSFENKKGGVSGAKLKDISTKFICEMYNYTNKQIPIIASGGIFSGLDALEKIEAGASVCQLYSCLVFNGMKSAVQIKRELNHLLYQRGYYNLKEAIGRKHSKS
The data set is described as follows: Inhibition of His6-tagged recombinant Plasmodium falciparum dihydroorotate dehydrogenase expressed in Escherichia coli using L-dihydroorotate as substrate after 5 to 10 mins by DCIP dye-based assay.

For data set [5], the system named is Plasmodium berghei ANKA. Put plainly: Antimalarial activity against Plasmodium berghei ANKA NK65 infected in Swiss Webster mouse assessed as complete cure of animal at 100 mg/kg, po qd measured on day 7 by light microscopic analysis. In kind it is functional, organism-based. Also on record: dose 100 mg/kg. The method, boiled down: as §1
The subject of data set [6] is Mus musculus. The data set is described as follows: Toxicity in Plasmodium berghei ANKA NK65 infected Swiss Webster mouse assessed as adverse effect at 50 mg/kg, po bid for 4 days. It counts as organism-based. Also on record: dose 50 mg/kg, route oral. Particulars: in vivo, 96 h.
The next data set relates to Liver. Put plainly: Intrinsic clearance in mouse liver microsome assessed per mg of protein at 1 uM after 60 mins by LC-MS analysis. The following applies: microsomes, 1 h. In kind it is ADME. In short, it runs like this: (§2)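 Microsomal stability. Compound at 1 μM with liver microsomes (0.4 mg/mL protein) in 0.1 M phosphate pH 7.4 at 37 °C. Started with an NADPH-regenerating system plus MgCl2; controls lacked NADPH. Quenched with cold acetonitrile at time points up to 60 min. Parent loss measured by LC-MS and fitted to exponential decay to give CLint.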
In general terms: Liver microsomes are vesicles of endoplasmic reticulum, rich in cytochrome P450 enzymes.

For data set [7], the system named is Plasmodium berghei ANKA. Put plainly: Antimalarial activity against Plasmodium berghei ANKA NK65 infected in Swiss Webster mouse assessed as complete cure of animal at 50 mg/kg, po bid measured on day 7 by light microscopic analysis. In kind it is functional, organism-based. Also on record: dose 50 mg/kg.
In data set [8] the test system is Mus musculus. Put plainly: Time duration above 1 uM plasma concentration in Swiss mouse at 20 mg/kg, po. It counts as ADME, organism-based. Also on record: dose 20 mg/kg, route oral. Particulars: in vivo. The method, boiled down:
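Non-fasted male Swiss outbred mice given a single gavage dose in suspension (0.5% Na-CMC, 0.5% benzyl alcohol, 0.4% Tween 80). One mouse per time point; blood taken by cardiac puncture under isoflurane into stabilizer over 24 h. Plasma measured by LC-MS; time above 1 μM read directly from the concentration-time profile.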

Data set [9] in a line: Plasma protein binding in human by albumin chromatographic method. The following applies: read-out: PPB (converted). In kind it is ADME, cell-free.
A further data set deals with Liver microsomes. The data set is described as follows: Intrinsic clearance in human liver microsome assessed per mg of protein at 1 uM after 60 mins by LC-MS analysis. In kind it is ADME. Particulars: microsomes, 1 h, 1 µM. The method, boiled down: as §2
The species named for data set [10] is Rattus norvegicus. Put plainly: Toxicity in Sprague-Dawley rat assessed as adverse effects. The following applies: in vivo.
A short description of data set [11]: Plasma protein binding in rat by ultracentrifugation analysis. The following applies: read-out: PPB (converted). It counts as ADME, cell-free. In short, it runs like this:
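Rat plasma spiked at 200 and 2000 ng/mL, then ultracentrifuged at 223,000 × g for 4.2 h at 37 °C. Free drug in the supernatant plasma water was compared with total drug in non-centrifuged plasma kept at 37 °C for the same time, giving fraction bound.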

Data set [12] relates to Rattus norvegicus. The data set is described as follows: Toxicity in Sprague-Dawley rat assessed as adverse effects at 20 mg/kg, po. The following applies: in vivo. It counts as organism-based. Also on record: dose 20 mg/kg, route oral. The method, boiled down: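 Male Sprague Dawley rats, fasted overnight, given compound as a 10 min IV jugular infusion (solution) or by oral gavage (suspension), n=2 per group. Monitored through 24 h of cannula blood sampling.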

Data set [13] in a line: Partition coefficient, log D of the compound at pH 7.4 by UV-HPLC analysis. Particulars: octanol/water.
The target of data set [14] is Dihydroorotate dehydrogenase (quinone), mitochondrial (Homo sapiens, UniProt Q02127). Put plainly: Inhibition of His6-tagged recombinant human dihydroorotate dehydrogenase expressed in Escherichia coli using L-dihydroorotate as substrate after 5 to 10 mins by DCIP dye-based assay.
Data set [15] has as its system Mus musculus. The data set is described as follows: Cmax in Swiss mouse at 20 mg/kg, po measured after 24 hrs by LC-MS analysis. In kind it is ADME, organism-based. Also on record: dose 20 mg/kg, route oral. The following applies: in vivo. The method, boiled down: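 Non-fasted male Swiss outbred mice given a single oral gavage dose in 0.5% w/v sodium carboxymethylcellulose, 0.5% v/v benzyl alcohol, 0.4% v/v Tween 80. One mouse per time point, cardiac blood under isoflurane, sampling to 24 h. Plasma stabilized, acetonitrile-precipitated, quantified by LC-MS against blank-plasma standards; Cmax read from concentration-time profile.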

Data set [16] deals with Mus musculus. Put plainly: Toxicity in Swiss mouse assessed as adverse effect at 20 mg/kg, po measured after 24 hrs. It counts as organism-based. Also on record: dose 20 mg/kg, route oral. The following applies: in vivo.
For data set [17], the system named is Plasmodium falciparum. The data set is described as follows: Antimalarial activity against Plasmodium falciparum 3D7 infected in human A positive erythrocytes by [3H]hypoxanthine uptake assay in presence of serum in medium albumax. In kind it is functional, organism-based.
The nature of data set [18]: Aqueous solubility of the compound in phosphate buffer at pH 6.5. It counts as physicochemical. The following applies: phosphate buffer, read-out: solubility. In short, it runs like this: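 Non-equilibrium solubility. Concentrated DMSO stocks were diluted into pH 6.5 phosphate buffer (final DMSO 1% v/v) and precipitation was monitored by nephelometry. Solubility is given as the concentration range just before a turbidity signal rose above background.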

Dihydroorotate dehydrogenase (quinone), mitochondrial, sequence (Q02127 whole entry): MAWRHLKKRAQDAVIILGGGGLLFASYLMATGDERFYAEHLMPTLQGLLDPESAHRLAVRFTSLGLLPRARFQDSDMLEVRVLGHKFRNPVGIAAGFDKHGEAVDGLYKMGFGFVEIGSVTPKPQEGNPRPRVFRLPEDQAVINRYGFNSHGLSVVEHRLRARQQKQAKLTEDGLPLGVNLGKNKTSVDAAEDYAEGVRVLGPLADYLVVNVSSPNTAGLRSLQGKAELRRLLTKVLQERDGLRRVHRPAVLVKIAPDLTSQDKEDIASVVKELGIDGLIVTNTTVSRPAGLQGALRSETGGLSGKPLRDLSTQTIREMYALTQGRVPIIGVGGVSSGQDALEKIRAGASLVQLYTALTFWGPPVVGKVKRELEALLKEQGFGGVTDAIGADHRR

As to `Cc1cc(Nc2ccc(S(F)(F)(F)(F)F)cc2)n2ncnc2n1`, the negative logarithm of the IC50 (pIC50) – broadly, −log10 of the IC50, conventionally taken in molar units – is 6.55 in data set [1], 6.89 in [4] and less than 4.00 in data set [14]. For the same compound, the Activity result in the data set on Mus musculus [2], with Mus musculus [6], in the data set filed under Rattus norvegicus [10], with Rattus norvegicus [12] and with Mus musculus [16] was “Non-toxic” each time. For the same compound, the negative-log EC50 (pEC50) (commonly −log10 of the EC50, conventionally taken in molar units) in the data set on Plasmodium falciparum [3] is 5.89; with Plasmodium falciparum [17], 6.74. Besides, the result in the data set on Plasmodium berghei ANKA [5] and in the data set with Plasmodium berghei ANKA [7] was inactive. The values for the CL in the data set on Liver and in the data set with Liver microsomes were less than 6 µL/min/mg and less than 5 µL/min/mg, respectively. The Time in the data set with Mus musculus [8] came to 18 h. The fraction unbound is 0.046 in data set [9] and 0.048 in data set [11]. Further, in data set [13], the pH-dependent lipophilicity (logD) (commonly lipophilicity at a set pH, counting ionised and neutral species) was found to be 3. Moreover, the concentration in the data set with Mus musculus [15] peaked (Cmax) at 12 µM. In addition, in [18], the solubility – broadly, the dissolved amount per volume that the medium holds – amounted to 71 µM (≈ 24.9 µg/mL).
Take `Cc1cc(Nc2cc(F)c(C(F)(F)F)c(F)c2)n2ncnc2n1`: the negative-log IC50 (pIC50) in data set [1] is 6.55; in data set [4], 6.72; in data set [14] it was less than 4.52. The Activity result with Mus musculus [2], in the data set on Mus musculus [6], in the data set listed under Rattus norvegicus [10], with Rattus norvegicus [12] and in the data set on Mus musculus [16] was “Non-toxic” each time. In addition, the pEC50 with Plasmodium falciparum [3] was 5.96; with Plasmodium falciparum [17] it was 6.66. The outcome in the data set with Plasmodium berghei ANKA [5] and with Plasmodium berghei ANKA [7] was inactive. Further, the CL is less than 6 µL/min/mg in the data set with Liver and less than 5 µL/min/mg with Liver microsomes. In the data set on Mus musculus [8], this compound registered a Time of 19 h. The fraction unbound in data set [9] was 0.034; in data set [11], 0.027. In data set [13], this compound displayed a pH-dependent lipophilicity (logD) of 2.9. For the same compound, the Cmax – broadly, the highest concentration seen after dosing – with Mus musculus [15] amounted to 33 µM. The solubility in data set [18] worked out at 9 µM (≈ 2.96 µg/mL).
